Tests used:
Homo sapiens [1] = assay: Tmax in chronic hepatitis B virus infected patient assessed as (1-((2-amino-9H-purin-9-yl)methyl)cyclopropoxy)me at 60 mg, po qd for 4 weeks by LC-MS analysis; format: ADME, organism-based; conditions: in vivo, 672 h
Outline: (§1)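 Daily oral LB80380 was given to CHB patients over 4 weeks. Blood was drawn on day 1 and at steady state (weeks 2–4), predose and 0.5–24 h postdose. Plasma LB80331 (LLOQ 5 ng/ml) and LB80317 (LLOQ 10 ng/ml) were measured by LC-MS/MS after protein-precipitation extraction. Tmax was taken by noncompartmental analysis.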

Homo sapiens [2] = assay: Half life in chronic hepatitis B virus infected patient assessed as (1-((2-amino-9H-purin-9-yl)methyl)cyclopropoxy)me at 60 mg, po qd for 4 weeks by LC-MS analysis; format: ADME, organism-based; conditions: in vivo, 672 h
Outline: (§2)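 CHB patients given LB80380 orally once daily for 4 weeks. Plasma was sampled on day 1 and at steady state (weeks 2–4), predose and 0.5, 1, 2, 3, 4, 6, 8 and 24 h postdose. LB80331 was measured by validated LC-MS/MS (LLOQ 5 ng/ml). Terminal-phase apparent t1/2 came from noncompartmental analysis and was flagged if extrapolated AUC exceeded 20% of AUC0-24.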

Homo sapiens [3] = assay: Cmax in chronic hepatitis B virus infected patient assessed as (1-((2-amino-9H-purin-9-yl)methyl)cyclopropoxy)me at 120 mg, po qd for 4 weeks by LC-MS analysis; format: ADME, organism-based; design: dose 120 mg, route oral; conditions: in vivo, 672 h
Outline: (§3)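 CHB patients, oral once daily for 4 weeks. Plasma sampled at steady state (weeks 2–4), predose and at 0.5, 1, 2, 3, 4, 6, 8 and 24 h postdose. LB80331 measured by validated LC-MS/MS (LLOQ 5 ng/ml) after protein precipitation with a stable-isotope internal standard. Cmax by noncompartmental analysis.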

Homo sapiens [4] = assay: Half life in chronic hepatitis B virus infected patient assessed as (1-((2-amino-9H-purin-9-yl)methyl)cyclopropoxy)me at 120 mg, po qd for 4 weeks by LC-MS analysis; format: ADME, organism-based; conditions: in vivo, 672 h; outline: as §2
Plasma = assay: Half life in CD-1 mouse plasma assessed as (1-((2-amino-9H-purin-9-yl)methyl)cyclopropoxy)me at 30 mg/kg, po administered as single dose by LC-MS analysis; format: ADME, organism-based; design: dose 30 mg/kg, route oral; conditions: in vivo
Outline: (§4)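 Male CD-1 mice given a single oral dose in 100% PEG 400. Samples extracted with perchloric acid and neutralized with ammonium bicarbonate. One aliquot assayed for the free analyte; the other treated with calf intestinal phosphatase to give the total including di-/triphosphates. Analysis by LC-MS/MS.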

Liver [5] = assay: Tmax in CD-1 mouse liver assessed as (1-((2-amino-9H-purin-9-yl)methyl)cyclopropoxy)me at 30 mg/kg, po administered as single dose by LC-MS analysis; format: ADME, organism-based; design: dose 30 mg/kg, route oral; conditions: in vivo
Outline: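 Male CD-1 mice received 30 mg/kg orally in 100% PEG 400. Plasma and snap-frozen liver were taken from 3 mice per time point at 1, 2, 4, 6, 10, 24 and 36 h. Samples were extracted with perchloric acid and neutralized with ammonium bicarbonate. Free LB80331/LB80317 was measured directly by LC-MS/MS; total, including di- and triphosphates, was measured after calf intestinal phosphatase treatment.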

Liver [6] = assay: AUC (0 to infinity) in CD-1 mouse liver assessed as (1-((2-amino-9H-purin-9-yl)methyl)cyclopropoxy)me at 30 mg/kg, po administered as single dose by LC-MS analysis; format: ADME, organism-based; design: time infinity, dose 30 mg/kg, route oral; conditions: in vivo; outline: as §4
Homo sapiens [7] = assay: Tmax in high fat diet fed healthy human assessed as (1-((2-amino-9H-purin-9-yl)methyl)cyclopropoxy)me assessed as (1-((2-amino-9H-purin-9-yl)methyl)cyclopropoxy)me at 60 mg, po administered as single dose by LC-MS analysis; format: ADME, organism-based; conditions: in vivo
Outline: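 Healthy subjects received a single oral 60-mg dose after a high-fat breakfast or after an overnight fast. Plasma LB80331 was assayed by validated LC-MS/MS (LLOQ 5 ng/ml; intra- and interassay precision and accuracy <10%). Tmax was obtained by noncompartmental analysis.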

Homo sapiens [8] = assay: Oral clearance in chronic hepatitis B virus infected patient assessed as (1-((2-amino-9H-purin-9-yl)methyl)cyclopropoxy)me at 30 mg, po administered as single dose by LC-MS analysis; format: ADME, organism-based; conditions: in vivo
Outline: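 Oral LB80380 was given once daily for 4 weeks to CHB patients. Plasma LB80331 was quantified by validated LC-MS/MS after protein precipitation, with stable-isotope internal standard, at baseline and steady state (weeks 2–4), 0–24 h postdose. Noncompartmental CL/F was calculated as dose (adjusted for LB80380/LB80331 molecular weights) divided by AUC (AUC0-∞ single dose; AUC0-24 steady state).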

Homo sapiens [9] = assay: Tmax in chronic hepatitis B virus infected patient assessed as (1-((2-amino-9H-purin-9-yl)methyl)cyclopropoxy)me at 60 mg, po administered as single dose by LC-MS analysis; format: ADME, organism-based; conditions: in vivo; outline: as §1
Homo sapiens [10] = assay: Half life in chronic hepatitis B virus infected patient assessed as (1-((2-amino-9H-purin-9-yl)methyl)cyclopropoxy)me at 60 mg, po administered as single dose by LC-MS analysis; format: ADME, organism-based; conditions: in vivo; outline: as §2
Homo sapiens [11] = assay: Tmax in chronic hepatitis B virus infected patient assessed as (1-((2-amino-9H-purin-9-yl)methyl)cyclopropoxy)me at 120 mg, po administered as single dose by LC-MS analysis; format: ADME, organism-based; conditions: in vivo; outline: as §1
Homo sapiens [12] = assay: Half life in chronic hepatitis B virus infected patient assessed as (1-((2-amino-9H-purin-9-yl)methyl)cyclopropoxy)me at 120 mg, po administered as single dose by LC-MS analysis; format: ADME, organism-based; conditions: in vivo; outline: as §2
Homo sapiens [13] = assay: Tmax in chronic hepatitis B virus infected patient assessed as (1-((2-amino-9H-purin-9-yl)methyl)cyclopropoxy)me at 240 mg, po administered as single dose by LC-MS analysis; format: ADME, organism-based; conditions: in vivo; outline: as §1
Homo sapiens [14] = assay: Half life in chronic hepatitis B virus infected patient assessed as (1-((2-amino-9H-purin-9-yl)methyl)cyclopropoxy)me at 240 mg, po administered as single dose by LC-MS analysis; format: ADME, organism-based; conditions: in vivo; outline: as §2
Homo sapiens [15] = assay: Cmax in chronic hepatitis B virus infected patient assessed as (1-((2-amino-9H-purin-9-yl)methyl)cyclopropoxy)me at 30 mg, po qd for 4 weeks by LC-MS analysis; format: ADME, organism-based; design: dose 30 mg, route oral; conditions: in vivo, 672 h; outline: as §3
Homo sapiens [16] = assay: Ratio of AUC (0 to infinity) in high fat diet fed healthy human to AUC (0 to infinity) in fasted healthy human assessed as (1-((2-amino-9H-purin-9-yl)methyl)cyclopropoxy)me at 60 mg, po administered as single dose by LC-MS analysis; conditions: in vivo

Nc1ncc2ncn(CC3(OCP(=O)(O)O)CC3)c2n1 [BESIFOVIR]
Tmax (Homo sapiens [1]): 2 h
t1/2 (Homo sapiens [2]): 3 h
Cmax (Homo sapiens [3]): 696 ng/mL
t1/2 (Homo sapiens [4]): 3.1 h
t1/2 (Plasma): 2 h
Tmax (Liver [5]): 1 h
AUC (Liver [6]): 102 µM·h
Tmax (Homo sapiens [7]): 4 h
CL/F (Homo sapiens [8]): 288 mL/min
Tmax (Homo sapiens [9]): 2 h
t1/2 (Homo sapiens [10]): 3 h
Tmax (Homo sapiens [11]): 2 h
t1/2 (Homo sapiens [12]): 3 h
Tmax (Homo sapiens [13]): 2 h
t1/2 (Homo sapiens [14]): 3 h
Cmax (Homo sapiens [15]): 192 ng/mL
Ratio AUC (Homo sapiens [16]): 1.1
